Screening data: PubChem BioAssay, The Scripps Research Institute Molecular Screening Center
NPY-Y2 PAM-ag: potentiators or agonists of human neuropeptide Y receptor Y2; P49146; cells expressing NPY-Y2, potentiator/agonist read-out; activation, % at 3.6 µM; hit rate 0.45% among 220,000; in the data active = activation above about 27%;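 note: cells stimulated with NPY near EC25 plus isoproterenol at EC100; 0% = vehicle plus submaximal agonist and 100% = vehicle plus saturating agonist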
S1P4 antagonist: blocks the human S1P4 receptor; O95977; S1P4-expressing cells, antagonist mode, reporter read-out; inhibition, % at 4.98 µM; hit rate 0.26% among 220,000; AID 1510; in the data active = inhibition above about 29%;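 note: 0% = wells stimulated with agonist and 100% = vehicle wells without agonist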
Target sequence (O95977 whole entry, looked up): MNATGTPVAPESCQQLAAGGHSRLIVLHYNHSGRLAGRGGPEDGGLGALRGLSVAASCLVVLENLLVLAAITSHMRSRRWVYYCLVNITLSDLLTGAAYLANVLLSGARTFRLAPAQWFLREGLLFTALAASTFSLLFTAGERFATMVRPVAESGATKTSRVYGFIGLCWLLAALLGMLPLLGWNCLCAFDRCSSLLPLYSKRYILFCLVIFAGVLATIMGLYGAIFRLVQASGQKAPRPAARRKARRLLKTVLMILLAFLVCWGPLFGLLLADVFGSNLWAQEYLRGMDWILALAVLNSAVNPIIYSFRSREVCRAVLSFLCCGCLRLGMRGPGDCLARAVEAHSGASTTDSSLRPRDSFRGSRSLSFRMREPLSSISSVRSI
S1P4 ag: activates the human S1P4 receptor; O95977; S1P4-expressing cell line, agonist reporter assay; activation, % at 4.98 µM; hit rate 0.35% among 220,000; in the data active = activation above about 11%;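 note: 0% = DMSO vehicle and 100% = reference agonist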
NPY-Y1 antag: antagonists of human neuropeptide Y receptor Y1 | HEK293-CNG Y1 cells, membrane potential fluorescence; NPY at EC95, then isoproterenol | AID 1040 | inhibition, % at 3.6 µM | hit rate 1% among 200,000 | P25929;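 active = inhibition above the campaign mean inhibition of all tested compounds plus 3 SD, cut at about 20% in these data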;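 note: 0% = DMSO wells given NPY plus isoproterenol and 100% = isoproterenol alone without NPY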
Target sequence (P25929 whole entry, looked up): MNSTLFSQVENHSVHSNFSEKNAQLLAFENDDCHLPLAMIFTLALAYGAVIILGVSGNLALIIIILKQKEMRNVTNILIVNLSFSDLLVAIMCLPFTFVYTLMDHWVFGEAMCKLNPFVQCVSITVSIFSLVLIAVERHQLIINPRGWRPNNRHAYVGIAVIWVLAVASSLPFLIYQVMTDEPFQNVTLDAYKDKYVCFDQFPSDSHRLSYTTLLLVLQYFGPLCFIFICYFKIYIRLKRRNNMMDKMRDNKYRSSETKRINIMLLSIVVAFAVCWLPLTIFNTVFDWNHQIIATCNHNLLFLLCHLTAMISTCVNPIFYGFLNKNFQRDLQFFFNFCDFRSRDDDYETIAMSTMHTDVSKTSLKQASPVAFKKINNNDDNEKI
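System: HEK293 cells with Y1 receptor plus CNG channel / Probe or stimulus: NPY 25 nM then isoproterenol 1 µM plus Ro 20-1724 25 µM / Compound: one concentration, 3.6 µM, in 0.4% DMSO / Schedule: compound incubation 1 h at room temperature, readout 45 min post-stimulation / Measured by: membrane potential fluorescence / Read-out: % inhibition of NPY effect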
NPY-Y2 antag: NPY-Y2 (human) receptor antagonism. P49146. NPY-Y2 expressing cells, antagonist mode. inhibition, % at 2.7 µM. hit rate 0.99% among 140,000. AID 793; in the data active = inhibition above about 17%;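 note: 0% = vehicle with agonist challenge and 100% = reference antagonist with challenge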
NPY-Y1 PAM-ag: human NPY-Y1 potentiation or agonism, primary screen; activation, % at 3.6 µM; NPY-Y1 expressing cells, potentiator/agonist activation; hit rate 0.37% among 220,000; AID 1304; P25929; in the data active = activation above about 33%, passing the limit was not always enough;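 note: cells stimulated with NPY at EC10 then isoproterenol at EC100; 0% = low agonist plus stimulus and 100% = saturating agonist plus stimulus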
NPY-Y1 confirm: human NPY-Y1 potentiation or agonism, confirmation; shares compounds with NPY-Y1 PAM-ag; cell-based NPY-Y1 potentiator/agonist assay; activation, % at 3.6 µM; hit rate 20% among 280; in the data active = activation above about 45%;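 note: cells challenged with NPY at its EC10 plus isoproterenol stimulus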
NPY-Y2 counter: potentiates or activates NPY-Y2, counter-screen for NPY-Y1 hits; AID 1649; HEK293-CNG cells, membrane-potential fluorescence (FLIPR), 1536-well; shares compounds with NPY-Y1 PAM-ag; activation, % at 3.6 µM; hit rate 20% among 280; in the data active = activation above about 33%
NPY-Y1 ag: counter-screen for NPY-Y1 potentiators: agonists of human NPY-Y1; AID 1697; HEK293 Y1-CNGC, membrane potential fluorescence, agonist mode; activation, % at 3.6 µM; hit rate 50% among 280; shares compounds with NPY-Y1 PAM-ag;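 active = percent activation above the mean of DMSO-only control wells plus 3 SD of those wells, cut at about 18% in these data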;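 note: cells challenged with isoproterenol plus Ro 20-1724 with no NPY in test wells; Y1 agonism lowers isoproterenol-driven cAMP and reduces probe fluorescence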
NPY-Y2 agonist: counter-screen for NPY-Y1 potentiators or agonists: agonists of NPY-Y2. shares compounds with NPY-Y1 PAM-ag. HEK293 Y2-CNGC, membrane potential fluorescence, agonist mode. activation, % at 3.6 µM. hit rate 67% among 280. AID 1698;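 active = activation above the solvent-only control wells' mean plus 3 SD, cut at about 11% in these data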;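 note: 0% = DMSO with isoproterenol and 100% = 40 nM NPY maximal response; agonism lowers cAMP so well fluorescence drops in active wells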
CNGC counter: CNG channel inhibition, counter-screen for NPY-Y1 potentiators; shares compounds with NPY-Y1 PAM-ag; HEK293-CNG parental, isoproterenol cAMP, membrane potential fluorescence; inhibition, % at 3.6 µM; hit rate 42% among 280; AID 1704;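 active = inhibition above the mean of stimulated solvent-only control wells plus 3 SD, cut at about 22% in these data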;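 note: 0% = isoproterenol-stimulated DMSO wells and 100% = unstimulated DMSO wells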
* = called active by the depositor; / = no result shown. Most compounds without a hit are left out; they make up all but 2.4% or so of the library.

SMILES	NPY-Y2 PAM-ag	S1P4 antagonist	S1P4 ag	NPY-Y1 antag	NPY-Y2 antag	NPY-Y1 PAM-ag	NPY-Y1 confirm	NPY-Y2 counter	NPY-Y1 ag	NPY-Y2 agonist	CNGC counter
COc1cccc(NC(=S)N(CCCN2CCOCC2)Cc2cn(C)c3ccccc23)c1	-16.9	-11.3	-0.2	0.5	1.8	-6.1	/	/	/	/	/
Cc1cc(OC(F)F)ccc1NC(=O)Nc1ccc([N+](=O)[O-])cc1	28.8	12.8	0.0	-12.6	-5.7	58.9*	36.4	28.9	25.0*	28.4*	30.6*
CCN(CC)c1ccc(/C=C(/C#N)c2nc3ccc(C)cc3[nH]2)c(OC(C)C)c1	32.2	13.5	-2.2	-3.0	-4.9	44.4*	51.9*	37.6*	27.7*	44.9*	30.1*
Cc1cccc(NC(=O)c2ccc(COc3ccc4ccccc4c3)o2)n1	-28.1	-10.8	-0.4	16.2	/	-11.4	/	/	/	/	/
CC(Oc1cc(C(F)(F)F)cc(C(F)(F)F)c1)C(=O)NC(N)=O (centres undefined)	23.6	0.1	-1.2	-12.9	3.0	49.4*	45.6*	28.6	34.1*	31.8*	35.6*
CCC(CC)c1nn2c(N)c(/C=C3\C=Nc4ccccc43)c(=O)nc2s1	12.1	14.3	0.1	/	/	72.8*	94.9*	81.7*	97.5*	84.8*	46.0*
O=C(Nc1ccc(C(O)(C(F)(F)F)C(F)(F)F)cc1)c1ccc(Cl)c([N+](=O)[O-])c1	25.7	-11.1	1.1	-14.2	-5.7	46.1*	50.4*	49.6*	41.4*	39.9*	51.4*
O=C(NCC1CCCO1)c1ccc(NC(=O)C2CC=CCC2C(=O)O)cc1 (centres undefined)	-2.2	-17.0	-0.1	7.1	0.6	-18.1	/	/	/	/	/
CN1CCN(S(=O)(=O)c2ccc(NCc3ccc4c(c3)OCO4)nc2)CC1	13.4	5.9	-1.4	/	/	4.9	/	/	/	/	/
Cc1cc(Nc2cccc(Cl)c2)n2ncnc2n1	3.5	-0.5	2.4	3.8	1.9	-5.7	/	/	/	/	/
Cn1c(CSCc2ccc(Cl)cc2Cl)n[nH]c1=S	-15.6	-2.5	1.8	0.4	/	64.7*	-2.8	1.8	-0.5	7.5	-8.7
Cc1ccc(O)c(-c2cc3ccccc3[nH]2)c1	25.9	-7.0	0.1	-11.0	-5.1	46.9*	37.7	32.0	37.8*	41.6*	31.0*
Cn1c(SCC(=O)N2c3ccccc3Sc3ccccc32)nc2ccccc21	-9.6	0.9	-0.7	0.1	4.4	-27.8	/	/	/	/	/
O=C(Nc1ccc(Cl)cc1Cl)NC1CCN(S(=O)(=O)c2ccc(F)cc2)CC1	5.5	-6.4	0.5	/	/	47.8*	42.0	30.5	18.1*	12.9*	14.2
COc1ccccc1Oc1ccc2c(c1)C(=O)N(c1cccc3ncccc13)C2=O	24.0	-12.5	-0.2	-0.6	1.4	43.0*	0.6	11.6	1.2	-5.1	-12.8
COC(=O)c1ccc(NC(=O)CN2CCN(c3ccccc3C)CC2)cc1	9.7	-8.9	0.8	13.0	10.2	54.2*	-37.4	-25.9	-22.1	-4.2	-26.6
Cc1nc(N2CCCCC2)c2c(C)c(C(=O)Nc3cccc(C(F)(F)F)c3)sc2n1	-6.3	10.9	-4.0	18.8	/	-1.9	/	/	/	/	/
NS(=O)(=O)c1ccc(CCNc2ncnc3c2c(-c2ccccc2)cn3-c2ccc(F)cc2)cc1	-6.6	-10.9	-0.8	-6.0	-0.6	104.8*	6.4	-2.1	-5.1	2.7	4.5
CN(C)CCCNc1cc(C(C)(C)C)nc2c(-c3ccccc3)cnn12	26.6	24.0	-1.4	/	/	55.0*	41.4	34.5*	25.0*	19.7*	34.7*
CC(C)c1ccc2c(c1)CCC1C(C)(CN)CCCC21C (centres undefined)	32.8	-17.2	-0.9	/	/	46.6*	47.6*	42.5*	33.9*	40.3*	21.6
COC(=O)c1cc(C(=O)c2ccc(Cl)cc2)n2c(=O)/c(=C\N(C)C)sc12	16.4	-3.2	0.3	-8.9	/	34.8*	14.3	11.7	18.8*	11.8*	10.8
CCCCN(CC)C(=S)Nc1ccc2nc(N3CCN(C)CC3)cc(C)c2c1	-1.1	-20.7	0.7	-1.8	/	-1.9	/	/	/	/	/
CCN(CC)c1ccc(S(=O)(=O)N2CCOCC2)cc1NS(C)(=O)=O	-0.9	-5.0	0.8	2.9	/	-7.0	/	/	/	/	/
COc1ccccc1Oc1ccc(-c2cnc3ccccc3n2)cc1[N+](=O)[O-]	18.8	-3.9	3.9	3.1	/	46.6*	36.2	23.9	37.6*	20.6*	0.2
CN(C)CCNC(=O)c1ccc(Sc2ccc(Br)cc2)c([N+](=O)[O-])c1	13.5	-9.2	-1.9	-5.3	/	39.2*	42.6	33.2*	25.9*	39.6*	29.9*
SMILES	NPY-Y2 PAM-ag	S1P4 antagonist	S1P4 ag	NPY-Y1 antag	NPY-Y2 antag	NPY-Y1 PAM-ag	NPY-Y1 confirm	NPY-Y2 counter	NPY-Y1 ag	NPY-Y2 agonist	CNGC counter
CCOC1(/N=C(\C)NS(=O)(=O)c2ccc(Cl)cc2)C(C)=CC(=O)C=C1C	1.3	-6.2	0.2	3.0	/	-12.2	/	/	/	/	/
O=C(Nc1nc(-c2ccc3c(c2)OCCO3)cs1)C1CCCC1	3.7	-2.5	-0.1	1.8	/	-4.6	/	/	/	/	/
COCCNC(=O)C(c1ccccc1F)N(C(=O)C(=O)NC1CCCC1)C1CCCCC1 (centres undefined)	0.1	-3.8	-0.7	2.7	/	-12.1	/	/	/	/	/
Cc1cc(C)c(NC(=O)c2ccc(CN3CCc4ccccc4C3)cc2)c(C)c1	6.7	-13.5	-0.1	0.6	7.8	56.7*	-14.8	-8.8	6.2	-2.1	-14.3
CC(Oc1ccccc1)C(=O)Nc1ccc(C(N)=O)cc1 (centres undefined)	-10.7	-38.2	-3.8	-5.7	-2.7	8.7	/	/	/	/	/
CC(C)Oc1cccc(C(=O)C2CCCN(C(=O)c3ccnn3C)C2)c1 (centres undefined)	5.3	-11.5	2.9	0.8	/	15.8	/	/	/	/	/
Cc1nc(C(=O)N2CCc3c([nH]c4ccccc34)C2c2cc(F)ccc2F)cs1 (centres undefined)	1.0	-1.9	-1.4	-2.5	/	-2.2	/	/	/	/	/
CCc1cccc(NC(=O)CSc2nc3c(c(=O)[nH]2)CCCC3)c1	-3.9	-14.6	1.8	-0.1	8.0	7.2	/	/	/	/	/
COc1ccc(N(C(C)C(=O)Nc2cccnc2)S(C)(=O)=O)cc1 (centres undefined)	4.0	-12.1	1.4	4.4	/	8.5	/	/	/	/	/
CC(C)N=C1NN=C(c2ccc(Cl)c(Cl)c2)CS1	8.8	2.5	-0.5	0.7	/	49.1*	-1.3	-3.0	-4.3	2.1	4.1
